Results as given in ChEMBL document CHEMBL1122797, “Benzisoxazolones: antimicrobial and antileukemic activity” (1984).
Converted amounts (≈) assume the structure as drawn. “And” between values parts separate entries of the source, which are not always exact repeats. Equal values may be shown once. The source made the active and inactive calls. The calls are words filed in the database; no cut-off is given here.

Assays:
[1] = system: Bacillus subtilis; assay: Evaluation of in vitro antimicrobial activity with an agar diffusion assay against Bacillus subtilis; assay type: functional
In short: (§1)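 Agar diffusion assay. A standard antibiotic was run to validate the assays, with data reproducible to ± 3 mm between assays.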

[2] = system: Escherichia coli; assay: Evaluation of in vitro antimicrobial activity with an agar diffusion assay against Escherichia coli; assay type: functional; in short: as §1
[3] = system: Klebsiella pneumoniae; assay: Evaluation of in vitro antimicrobial activity with an agar diffusion assay against Klebsiella pneumoniae; assay type: functional; in short: as §1
[4] = system: L1210; assay: In vitro antileukemic (cytotoxic) activity against L1210 cells in suspension.; assay type: functional, Mus musculus; details: for IC50: Mus musculus, L1210, read-out: ID50 (the source's name)
[5] = system: L1210; assay: In vitro evaluation of the antileukemic (cytotoxic) activity against L1210 cells in suspension; assay type: functional, Mus musculus
[6] = system: Penicillium oxalicum; assay: Evaluation of in vitro antimicrobial activity with an agar diffusion assay against Penicillium oxalicum; assay type: functional, pencillium oxalicum; in short: as §1
[7] = system: Proteus vulgaris; assay: Evaluation of in vitro antimicrobial activity with an agar diffusion assay against Proteus vulgaris; assay type: functional; in short: as §1
[8] = system: Pseudomonas; assay: Evaluation of in vitro antimicrobial activity with an agar diffusion assay against Pseudomonas fluorescence; assay type: functional; in short: as §1
[9] = system: Pseudomonas aeruginosa; assay: Evaluation of in vitro antimicrobial activity with an agar diffusion assay against Pseudomonas aeruginosa; assay type: functional; in short: as §1
[10] = Evaluation of in vitro antimicrobial activity with an agar diffusion assay against Salmonella schottmuelleri; assay type: functional; in short: as §1
[11] = system: Micrococcus luteus; assay: Evaluation of in vitro antimicrobial activity with an agar diffusion assay against Micrococcus luteus; assay type: functional; in short: as §1
[12] = system: Saccharomyces pastorianus; assay: Evaluation of in vitro antimicrobial activity with an agar diffusion assay against Saccharomyces pastorianus; assay type: functional; in short: as §1
[13] = system: Staphylococcus aureus; assay: Evaluation of in vitro antimicrobial activity with an agar diffusion assay against Staphylococcus aureus; assay type: functional; in short: as §1
[14] = system: Pseudomonas aeruginosa; assay: Evaluation of in vitro antimicrobial activity with an agar diffusion assay against Pseudomonas aeruginosa; Inactive; assay type: functional, organism-based; in short: as §1
[15] = system: Escherichia coli; assay: In vitro evaluation of antimicrobial activity with microplate broth dilution assay against Escherichia coli UC45; assay type: functional
In short: (§2)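 Serial twofold dilutions prepared in modified brain heart infusion broth in microplate wells. Each well inoculated with standardized cell suspension to ~10^6 viable cells per mL of drug-supplemented medium. Plates incubated 37 °C for 20 h. MIC read as lowest concentration inhibiting visible growth.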

[16] = system: Klebsiella pneumoniae; assay: In vitro evaluation of antimicrobial activity with microplate broth dilution assay against Klebsiella pneumoniae UC58; assay type: functional; in short: as §2
[17] = system: Proteus mirabilis; assay: In vitro evaluation of antimicrobial activity with microplate broth dilution assay against Proteus mirabilis UC6671; assay type: functional; in short: as §2
[18] = system: Providencia stuartii; assay: In vitro evaluation of antimicrobial activity with microplate broth dilution assay against Providencia stuartii UC6570; assay type: functional; in short: as §2
[19] = system: Proteus vulgaris; assay: In vitro evaluation of antimicrobial activity with microplate broth dilution assay against Proteus vulgaris UC93; assay type: functional; in short: as §2
[20] = system: Salmonella typhi; assay: In vitro evaluation of antimicrobial activity with microplate broth dilution assay against Salmonella typhi UC215; assay type: functional, Salmonella enterica subsp. enterica serovar Typhi; details: Salmonella enterica
In short: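 Twofold serial dilutions in modified brain heart infusion broth in microplate wells, each inoculated with standardized cell suspension to about 10^6 viable cells/mL final. Incubated 37 °C for 20 h. MIC read as the lowest concentration inhibiting visible growth.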

[21] = In vitro evaluation of antimicrobial activity with microplate broth dilution assay against Salmonella schottmuelleri UC126; assay type: functional; in short: as §2
[22] = system: Shigella flexneri; assay: In vitro evaluation of antimicrobial activity with microplate broth dilution assay against Shigella flexneri UC143; assay type: functional; in short: as §2
[23] = system: Serratia marcescens; assay: In vitro evaluation of antimicrobial activity with microplate broth dilution assay against Serratia marcescens UC131; assay type: functional; in short: as §2
[24] = system: Pseudomonas aeruginosa; assay: In vitro evaluation of antimicrobial activity with microplate broth dilution assay against Pseudomonas aeruginosa UC95; assay type: functional; in short: as §2
[25] = system: Staphylococcus aureus; assay: In vitro evaluation of antimicrobial activity with microplate broth dilution assay against Staphylococcus aureus UC76; assay type: functional; in short: as §2
[26] = system: Enterococcus faecalis; assay: In vitro evaluation of antimicrobial activity with microplate broth dilution assay against Streptococcus faecalis UC694
[27] = system: Enterococcus faecalis; assay: In vitro evaluation of antimicrobial activity with microplate broth dilution assay against Streptococcus faecalis UC694; assay type: functional, streptococcus feacal; in short: as §2

Row | Compound | Zone of inhibition [1] | Zone of inhibition [2] | Zone of inhibition [3] | Zone of inhibition [6] | Zone of inhibition [7] | Zone of inhibition [8] | Zone of inhibition [9] | Zone of inhibition [10] | ID50 [4] | Zone of inhibition [11] | Zone of inhibition [13] | further results
1 | Cc1ccc(C(=O)OCn2oc(=O)c3ccccc32)cc1 | 20 mm | 18 mm | 21 mm | 24 mm | 22 mm | 20 mm | 22 mm | 17 mm | – | – | – | IC50 [4]: 4.6 µg/mL (≈ 16.2 µM); ID90 [5]: 17 µg/mL (≈ 60 µM)
2 | Oc1onc2ccccc12 | 22 mm | 25 mm | 26 mm | 41 mm | 30 mm | 35 mm | 30 mm | 26 mm | 3.1 µg/mL and 8 µg/mL | 27 mm | 15 mm | Zone of inhibition [12]: 16 mm
3 | O=C(NCCCCCI)n1oc(=O)c2ccccc21 | – | – | – | – | – | – | – | – | 3.7 µg/mL and 8.6 µg/mL | – | – | Zone of inhibition [14]: inactive
4 | CCCCCCCCCCCCCCCC(=O)OCn1oc(=O)c2ccccc21 | – | – | – | – | – | – | – | – | – | – | – | Zone of inhibition [14]: inactive
5 | CNC(=O)OCn1oc(=O)c2ccccc21 | 16 mm | 30 mm | 23 mm | 46 mm | 32 mm | 33 mm | 39 mm | 28 mm | – | 33 mm | – | MIC [15]: 31.2 µg/mL (≈ 140 µM); MIC [16]: 62.5 µg/mL (≈ 281 µM); IC50 [4]: 3.5 µg/mL (≈ 15.8 µM); ID90 [5]: 8.6 µg/mL (≈ 38.7 µM); MIC [17]: 31.2 µg/mL (≈ 140 µM); MIC [18]: 62.5 µg/mL (≈ 281 µM); MIC [19]: 15.6 µg/mL (≈ 70.2 µM); MIC [20]: 15.6 µg/mL (≈ 70.2 µM); MIC [21]: 31.2 µg/mL (≈ 140 µM); MIC [22]: 31.2 µg/mL (≈ 140 µM); MIC [23]: 3.9 µg/mL (≈ 17.6 µM); MIC [24]: 15.6 µg/mL (≈ 70.2 µM); MIC [25]: 62.5 µg/mL (≈ 281 µM)
6 | O=c1on(CO)c2ccccc12 | – | – | – | – | – | – | – | – | – | – | – | MIC [15]: 15.6 µg/mL (≈ 94.5 µM); MIC [16]: 31.6 µg/mL (≈ 191 µM); MIC [17]: 15.6 µg/mL (≈ 94.5 µM); MIC [18]: 31.2 µg/mL (≈ 189 µM); MIC [19]: 3.9 µg/mL (≈ 23.6 µM); MIC [20]: 7.8 µg/mL (≈ 47.2 µM); MIC [21]: 31.2 µg/mL (≈ 189 µM); MIC [22]: 15.6 µg/mL (≈ 94.5 µM); MIC [23]: 2 µg/mL (≈ 12.1 µM); MIC [24]: 7.8 µg/mL (≈ 47.2 µM); MIC [25]: 62.5 µg/mL (≈ 378 µM); MIC [26]: 250 µg/mL (≈ 1510 µM)
7 | CC(=O)OCn1oc(=O)c2ccccc21 | 24 mm | 26 mm | 24 mm | 43 mm | 25 mm | 32 mm | 32 mm | 22 mm | – | 24 mm | 15 mm | MIC [15]: 125 µg/mL (≈ 603 µM); MIC [16]: 62.5 µg/mL (≈ 302 µM); IC50 [4]: 5.1 µg/mL (≈ 24.6 µM); ID90 [5]: 19 µg/mL (≈ 91.7 µM); MIC [17]: 62.5 µg/mL (≈ 302 µM); MIC [18]: 125 µg/mL (≈ 603 µM); MIC [19]: 15.6 µg/mL (≈ 75.3 µM); MIC [20]: 62.5 µg/mL (≈ 302 µM); MIC [21]: 62.5 µg/mL (≈ 302 µM); Zone of inhibition [12]: 17 mm; MIC [22]: 62.5 µg/mL (≈ 302 µM); MIC [23]: 15.6 µg/mL (≈ 75.3 µM); MIC [27]: > 250 µg/mL; MIC [25]: > 250 µg/mL
8 | CNC(=O)n1oc(=O)c2ccccc21 | – | – | 16 mm | – | 19 mm | – | 24 mm | – | 4.9 µg/mL and 14 µg/mL | – | – | –
9 | O=C(CCCCCI)OCn1oc(=O)c2ccccc21 | 15 mm | – | – | 26 mm | 15 mm | 23 mm | 17 mm | – | 19 µg/mL (≈ 48.8 µM) | – | – | –
10 | O=C(COc1ccccc1)OCn1oc(=O)c2ccccc21 | 20 mm | 18 mm | 22 mm | 24 mm | 21 mm | 31 mm | 19 mm | 20 mm | – | 19 mm | 15 mm | –
11 | CC(=O)n1oc(=O)c2ccccc21 | 24 mm | 26 mm | 20 mm | 49 mm | 23 mm | 31 mm | 38 mm | 20 mm | 3.4 µg/mL and 8.7 µg/mL | 18 mm | – | Zone of inhibition [12]: 21 mm
12 | CC(C)C(=O)OCn1oc(=O)c2ccccc21 | 17 mm | 17 mm | 22 mm | 29 mm | 24 mm | 33 mm | 22 mm | 23 mm | – | 22 mm | 17 mm | –
13 | Cn1oc(=O)c2ccccc21 | – | – | – | – | – | – | – | – | – | – | – | Zone of inhibition [14]: inactive
14 | CC(C)(C)C(=O)OCn1oc(=O)c2ccccc21 | 18 mm | 17 mm | 21 mm | 31 mm | 18 mm | 30 mm | 20 mm | 22 mm | – | 18 mm | 18 mm | –
15 | CS(=O)(=O)n1oc(=O)c2ccccc21 | – | – | – | – | – | – | 31 mm | – | 3.7 µg/mL and 8.6 µg/mL | – | – | –
16 | COCn1oc(=O)c2ccccc21 | – | – | – | – | – | – | – | – | – | – | – | Zone of inhibition [14]: inactive
